Laboratory results as given in ChEMBL document CHEMBL3098112, “Synthesis and evaluation of spiroisoxazoline oxindoles as anticancer agents” (Bioorg Med Chem, 2014).
The source made the active and inactive calls. The calls are words filed in the database; no cut-off is given here.

Experiments:
SW-620 = assay: Antiproliferative activity against human SW620 cells expressing p53 mutant after 24 hrs by MTS assay; format: functional; conditions: SW-620, 24 h
Method in brief: (§1)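 Cells plated (1×10^5 cells/mL) and treated about 24 h later with compounds in DMSO diluted in medium, 0.5 to 200 µM; viability read 24 h after treatment by MTS, absorbance 490 nm. GI50 from non-linear regression; mean ± SEM of three independent experiments. HCT116 and SW620 in McCoy's 5A, HepG2 in DMEM, all with 10% FBS, 37 °C, 5% CO2.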

HepG2 = assay: Antiproliferative activity against human HepG2 cells after 24 hrs by MTS assay; format: functional; conditions: HepG2, 24 h; method in brief: as §1
HCT-116 [1] = assay: Antiproliferative activity against human HCT116 cells expressing p53 after 24 hrs by MTS assay; format: functional; conditions: HCT-116, 24 h; method in brief: as §1
HCT-116 [2] = assay: Antiproliferative activity against p53-deficient human HCT116 cells after 24 hrs by MTS assay; format: functional; conditions: HCT-116, 24 h; method in brief: as §1
[3] = biological target: T1, Tumour suppressor p53/oncoprotein Mdm2 (Homo sapiens) (UniProt P04637+Q00987); assay: Inhibition of p53-MDM2 (unknown origin) interaction expressed in p53-deficient human HCT116 cells at 10 to 50 uM after 24 hrs by BiFC-based FACS flow cytometric analysis; format: cell-based; conditions: HCT-116
T1 sequence (P04637 whole entry, looked up): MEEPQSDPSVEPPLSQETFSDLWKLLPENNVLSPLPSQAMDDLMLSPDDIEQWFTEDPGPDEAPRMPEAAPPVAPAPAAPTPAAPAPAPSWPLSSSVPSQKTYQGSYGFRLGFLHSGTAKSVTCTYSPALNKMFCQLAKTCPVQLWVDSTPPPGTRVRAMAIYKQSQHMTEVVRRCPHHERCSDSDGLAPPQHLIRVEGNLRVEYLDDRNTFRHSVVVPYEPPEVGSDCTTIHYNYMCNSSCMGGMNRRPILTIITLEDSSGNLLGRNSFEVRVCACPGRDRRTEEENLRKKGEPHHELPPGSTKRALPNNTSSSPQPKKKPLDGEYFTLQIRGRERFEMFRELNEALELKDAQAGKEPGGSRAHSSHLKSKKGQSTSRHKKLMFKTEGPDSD
T1 sequence (Q00987 whole entry, looked up): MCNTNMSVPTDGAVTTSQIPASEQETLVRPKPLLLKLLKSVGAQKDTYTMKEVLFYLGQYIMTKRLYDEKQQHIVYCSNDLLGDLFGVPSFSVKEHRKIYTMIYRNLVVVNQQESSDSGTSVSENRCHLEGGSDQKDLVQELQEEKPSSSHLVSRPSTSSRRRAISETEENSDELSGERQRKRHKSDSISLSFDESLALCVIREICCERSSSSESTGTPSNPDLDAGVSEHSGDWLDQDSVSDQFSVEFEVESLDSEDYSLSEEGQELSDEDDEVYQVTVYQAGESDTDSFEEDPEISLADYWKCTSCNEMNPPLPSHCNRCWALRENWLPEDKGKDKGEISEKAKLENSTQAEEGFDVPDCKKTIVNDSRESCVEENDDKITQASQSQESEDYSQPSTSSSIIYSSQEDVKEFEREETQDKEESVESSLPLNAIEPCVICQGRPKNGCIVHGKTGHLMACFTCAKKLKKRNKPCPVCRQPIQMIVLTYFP
Method in brief: (§2)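 HCT116 p53-/- cells co-transfected with V1-p53/MDM2-V2 BiFC plasmids (1 µg each, Lipofectamine 2000). Medium replaced 4–6 h post-transfection and compounds in DMSO added. Cells harvested at 24 h with accutase, resuspended in PBS, and complementation fluorescence measured by flow cytometry; n = 3.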

Plasma = assay: Metabolic stability in human plasma up to 72 hrs by HPLC analysis; format: ADME, cell-free
[4] = Chemical stability in phosphate buffer at pH 7.4 up to 72 hrs by HPLC analysis; format: physicochemical; conditions: pH 7.4, 72 h
Method in brief: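 12.5 µL of 10^-2 M DMSO stock added to 2.5 mL potassium phosphate buffer (pH 7.4, 0.5 M) at 37 °C; aliquots taken at intervals into acetonitrile and analysed by RP-18 HPLC (acetonitrile/water 70:30, 1 mL/min, UV 260 nm, 25 °C) over 72 h.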

[5] = Half life in Sprague-Dawley rat liver microsomes by HPLC analysis in presence of NADPH-regenerating system; format: ADME
Method in brief: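 Male Sprague–Dawley pooled liver microsomes in potassium phosphate pH 7.4 with NADPH regenerating system, preincubated 5 min at 37 °C. Reaction started with 4 µL of 10^-3 M DMSO stock. Aliquots quenched in acetonitrile, centrifuged, and supernatant analysed by RP-18 HPLC at 260 nm for half-life.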

[6] = biological target: T1, Tumour suppressor p53/oncoprotein Mdm2 (Homo sapiens); assay: Inhibition of p53-MDM2 (unknown origin) interaction expressed in p53-deficient human HCT116 cells at 25 to 50 uM after 24 hrs by BiFC-based FACS flow cytometric analysis; format: cell-based; conditions: HCT-116; method in brief: as §2
HCT-116 [7] = assay: Induction of apoptosis in p53-deficient human HCT116 cells assessed as increase in PARP cleavage after 24 hrs by Western blotting analysis; format: functional, cell-based; conditions: in the assay text read “p53 wild-type” for “p53-deficient”
HCT-116 [8] = assay: Induction of apoptosis in p53-deficient human HCT116 cells assessed as caspase 3 activation after 24 hrs by Western blotting analysis; format: functional, cell-based; conditions: in the assay text read “p53 wild-type” for “p53-deficient”
Method in brief: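 HCT116 p53-/- cells seeded at 3×10^5 cells/mL and exposed to vehicle or compound at 25 and 50 µM for 24 h. Whole-cell extracts (60–80 µg) run on 8% and 14% SDS-PAGE and immunoblotted for caspase-3 or PARP-1/2. Bands quantified by densitometry and normalized to β-actin; three independent experiments.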

GI50 (SW-620) | GI50 (HepG2) | GI50 (HCT-116 [1]) | GI50 (HCT-116 [2]) | SMILES | further results
33.5 µM | 33.8 µM | 32.4 µM | 39 µM | O=C1Nc2cc(Cl)ccc2[C@]12ON=C(c1ccc([N+](=O)[O-])cc1)[C@H]2c1ccccc1 (relative stereo) | 
 | 83.6 µM |  |  | O=C1Nc2ccc([N+](=O)[O-])cc2[C@]12ON=C(c1ccccc1)[C@H]2c1ccccc1 (relative stereo) | 
48.9 µM | 37.1 µM | 39.8 µM | 48.2 µM | O=C1Nc2cc(Cl)ccc2[C@]12ON=C(c1ccccc1)[C@H]2c1ccccc1 (relative stereo) | inhibition [3]: Active
40.4 µM | 31.7 µM | 33.4 µM | 39 µM | COc1ccc(C2=NO[C@@]3(C(=O)Nc4cc(Br)ccc43)[C@@H]2c2ccccc2)cc1 (relative stereo) | Stability (Plasma): Stable; Stability [4]: Stable; half-life [5]: 217 min
53.2 µM | 38.1 µM | 34.7 µM | 40.1 µM | COc1ccc(C2=NO[C@@]3(C(=O)Nc4cc(Cl)ccc43)[C@@H]2c2ccccc2)cc1 (relative stereo) | inhibition [6]: Active; Activity (HCT-116 [7]): Dose-dependent effect; Activity (HCT-116 [8]): Dose-dependent effect; Stability (Plasma): Stable; Stability [4]: Stable; half-life [5]: 189 min
 | > 100 µM |  |  | COc1ccc([C@@H]2C(c3ccccc3)=NO[C@@]23C(=O)Nc2ccccc23)cc1 (relative stereo) | 
 | > 100 µM |  |  | COc1ccc(C2=NO[C@@]3(C(=O)Nc4cc(Cl)ccc43)[C@@H]2c2ccc(OC)cc2)cc1 (relative stereo) | 
 | 55.5 µM |  |  | O=C1Nc2c(Cl)cccc2[C@]12ON=C(c1ccc([N+](=O)[O-])cc1)[C@H]2c1ccccc1 (relative stereo) | 
 | > 100 µM |  |  | O=C1Nc2ccccc2[C@]12ON=C(c1ccccc1)[C@H]2c1ccccc1 (relative stereo) | 
 | 55.8 µM |  |  | COc1ccc(C2=NO[C@@]3(C(=O)Nc4c(Cl)cccc43)[C@@H]2c2ccccc2)cc1 (relative stereo) | 
36.7 µM | 35.7 µM | 30.5 µM | 35.6 µM | COc1ccccc1C1=NO[C@@]2(C(=O)Nc3cc(Cl)ccc32)[C@@H]1c1ccccc1 (relative stereo) | 
 | 51.3 µM |  | 52.3 µM | COc1ccc(C2=N[C@@H](c3ccc(Cl)cc3)[C@@H](c3ccc(Cl)cc3)N2C(=O)N2CCNC(=O)C2)c(OC(C)C)c1 [NUTLIN-3] | 
 | 77.8 µM |  |  | COc1ccc(C2=NO[C@@]3(C(=O)Nc4ccccc43)[C@@H]2c2ccccc2)cc1 (relative stereo) | 
 | > 100 µM |  |  | COc1ccc([C@@H]2C(c3ccccc3)=NO[C@@]23C(=O)N(C)c2ccccc23)cc1 (relative stereo) | 
31.6 µM | 29.1 µM | 26.6 µM | 30.6 µM | Cc1ccc(C2=NO[C@@]3(C(=O)Nc4cc(Cl)ccc43)[C@@H]2c2ccccc2)cc1 (relative stereo) | inhibition [6]: Active; Activity (HCT-116 [7]): Dose-dependent effect; Activity (HCT-116 [8]): Dose-dependent effect
 | > 100 µM |  |  | COc1ccc(C2=NO[C@@]3(C(=O)Nc4ccccc43)[C@@H]2c2ccc(OC)cc2)cc1 (relative stereo) | 
 | 52.1 µM |  |  | O=C1Nc2ccccc2[C@]12ON=C(c1ccc([N+](=O)[O-])cc1)[C@H]2c1ccccc1 (relative stereo) | 
39.6 µM | 32.8 µM | 35 µM | 40.6 µM | O=C1Nc2cc(Br)ccc2[C@]12ON=C(c1ccccc1)[C@H]2c1ccccc1 (relative stereo) | 
 | 53.1 µM |  |  | COc1ccc(C2=NO[C@@]3(C(=O)Nc4ccc([N+](=O)[O-])cc43)[C@@H]2c2ccccc2)cc1 (relative stereo) | 
